Source: ChEMBL document CHEMBL1123440, “Mitomycin C analogues with increased metal complexing ability” (J Med Chem, 1986)

What was measured:
P388 [1] = test: Antitumor activity against P-388 leukemia in mice, activity is expressed as maximum effect (% T/C) = MST(median survival time) treated/ MST control in the present of Mitomycin C; type: functional, Mus musculus
Summary of the method: (§1)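 P388 ascites, 10⁶ cells implanted ip in female CDF1 mice. Six mice per dose of analogue, with 10 saline-injected controls. Each test group carried its own mitomycin C positive control, six mice per dose. Read-out is median survival time (MST). %T/C = MST treated/MST control × 100, taken at the optimal dose. MED is the dose giving %T/C 125. 30-day survivors were counted.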

P388 [2] = test: (§2) Antitumor activity against P-388 leukemia in mice, activity is expressed as maximum effect (% T/C) = MST(median survival time) treated/ MST control in the presence of compound only; type: functional, Mus musculus; summary of the method: as §1
P388 [3] = test: Antitumor activity against P-388 leukemia in mice, activity is expressed as Optimal dose; type: functional, Mus musculus; summary of the method: as §1
P388 [4] = test: Antitumor activity against P-388 leukemia in mice, activity is expressed as Minimum effective dose; type: functional; conditions: Mus musculus, read-out: MED; summary of the method: as §1
[5] = Ratio value, Optimal dose / Minimum effective dose; type: functional
Summary of the method: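 Therapeutic ratio from the P388 ip survival test in female CDF1 mice (10⁶ ascites cells). Calculated as optimal dose divided by minimum effective dose. The minimum effective dose is the dose giving %T/C 125.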

[6] = Partition coefficient (logP); type: physicochemical; conditions: octanol/water
Summary of the method: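 Shake-flask distribution between n-octanol and water containing phosphate buffer at pH 7.4, run by the Hansch method.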

Mus musculus [7] = species on record: Mus musculus; test: Compound was tested for antitumor activity against P-388 leukemia in mice, activity is expressed as maximum effect (% T/C) = MST(median survival time) treated/ MST control in the pr; type: functional; summary of the method: as §1
Mus musculus [8] = species on record: Mus musculus; test: Compound was tested for antitumor activity against P-388 leukemia in mice, activity is expressed as maximum effect (% T/C) = MST(median survival time) treated/ MST control in the presence of compound only; 132->344; type: functional; summary of the method: as §1
Mus musculus [9] = species on record: Mus musculus; test: Compound was tested for antitumor activity against P-388 leukemia in mice, activity is expressed as Optimal dose; 3.2-4.8; type: functional
Mus musculus [10] = species on record: Mus musculus; test: as §2; type: functional; summary of the method: as §1

SMILES | T/C (P388 [1]) [%] | T/C (P388 [2]) [%] | OD (P388 [3]) [mg/kg] | minimal effective dose (P388 [4]) [mg/kg] | Ratio [5] | logP [6] | T/C (Mus musculus [7]) [%] | T/C (Mus musculus [8]) [%] | OD (Mus musculus [9]) [mg/kg] | T/C (Mus musculus [10]) [%]
CO[C@@]12C(COC(N)=O)C3=C(C(=O)C(C)=C(NC(CO)C(=O)O)C3=O)N1CC1NC12 (stereo partly drawn) | 263 | 138 | 25.6 | 6.4 |  |  |  |  |  | 
CO[C@@]12C(COC(N)=O)C3=C(C(=O)C(C)=C(NCCC(=O)O)C3=O)N1CC1NC12 (stereo partly drawn) | 194 | 133 | 25.6 | 25.6 |  |  |  |  |  | 
CO[C@@]12C(COC(N)=O)C3=C(C(=O)C(C)=C(NCCCCN=C(N)N)C3=O)N1CC1NC12 (stereo partly drawn) | 263 | 156 | 25.6 | 1.6 | 16 |  |  |  |  | 
CO[C@@]12C(COC(N)=O)C3=C(C(=O)C(C)=C(NCCc4ccccn4)C3=O)N1CC1NC12 (stereo partly drawn) |  | >375 | 25.6 | 0.2 | 128 | -0.09 | 319 |  |  | 
COC(=O)C(CCSC)NC1=C(C)C(=O)C2=C(C1=O)C(COC(N)=O)[C@@]1(OC)C3NC3CN21 (stereo partly drawn) | 250 | 131 | 6.4 | 3.2 |  |  |  |  |  | 
CO[C@@]12C(COC(N)=O)C3=C(C(=O)C(C)=C(NCC(O)CN)C3=O)N1CC1NC12 (stereo partly drawn) | >344 | 122 | 12.8 | 12.8 |  |  |  |  |  | 
CO[C@@]12C(COC(N)=O)C3=C(C(=O)C(C)=C(NC(C)C(=O)O)C3=O)N1CC1NC12 (stereo partly drawn) | 132 | 109 | 12.8 |  |  |  |  |  |  | 
CO[C@@]12[C@H](COC(N)=O)C3=C(C(=O)C(C)=C(N)C3=O)N1C[C@@H]1N[C@@H]12 [MITOMYCIN] |  |  |  | 0.2 | 24 |  |  | 132 | 3.2 | 
CO[C@@]12C(COC(N)=O)C3=C(C(=O)C(C)=C(NCCNCCO)C3=O)N1CC1NC12 (stereo partly drawn) | 156 | 133 | 12.8 | 12.8 | 1 | -0.57 |  |  |  | 
CCOC(=O)C(CO)NC1=C(C)C(=O)C2=C(C1=O)C(COC(N)=O)[C@@]1(OC)C3NC3CN21 (stereo partly drawn) | 194 | 156 | 25.6 | 3.2 |  |  |  |  |  | 
CO[C@@]12C(COC(N)=O)C3=C(C(=O)C(C)=C(NC(CCN=C(N)N)C(=O)O)C3=O)N1CC1NC12 (stereo partly drawn) | 263 | 138 | 25.6 | 6.4 |  |  |  |  |  | 
CO[C@@]12C(COC(N)=O)C3=C(C(=O)C(C)=C(NCCNc4ccc([N+](=O)[O-])cn4)C3=O)N1CC1NC12 (stereo partly drawn) | 250 | 144 | 12.8 | 2.6 | 8 | 0.77 |  |  |  | 
CO[C@@]12C(COC(N)=O)C3=C(C(=O)C(C)=C(NCCc4ccco4)C3=O)N1CC1NC12 (stereo partly drawn) | 156 | 328 | 25.6 | 1.6 | 16 |  |  |  |  | 
CO[C@@]12C(COC(N)=O)C3=C(C(=O)C(C)=C(NCCNCCN)C3=O)N1CC1NC12 (stereo partly drawn) | 178 | 100 |  |  |  | -1.14 |  |  |  | 
CO[C@@]12C(COC(N)=O)C3=C(C(=O)C(C)=C(NCc4ccccn4)C3=O)N1CC1NC12 (stereo partly drawn) | 272 | 233 | 25.6 | 1.6 | 16 | -0.09 |  |  |  | 
CO[C@@]12C(COC(N)=O)C3=C(C(=O)C(C)=C(NCCOCCO)C3=O)N1CC1NC12 (stereo partly drawn) | 213 | 181 | 25.6 | 0.4 | 64 | -0.71 |  |  |  | 
CO[C@@]12C(COC(N)=O)C3=C(C(=O)C(C)=C(NCCCN)C3=O)N1CC1NC12 (stereo partly drawn) | 279 | 147 | 25.6 | 6.4 | 4 | -1.3 |  |  |  | 
CO[C@@]12C(COC(N)=O)C3=C(C(=O)C(C)=C(NCCCN(CCO)CCO)C3=O)N1CC1NC12 (stereo partly drawn) | 279 | 137 | 25.6 | 25.6 | 1 | -0.36 |  |  |  | 
CO[C@@]12C(COC(N)=O)C3=C(C(=O)C(C)=C(N(C)CCc4ccccn4)C3=O)N1CC1NC12 (stereo partly drawn) | 319 | 300 | 12.8 | < 0.2 | > 64 | 0.37 |  |  |  | 
CO[C@@]12C(COC(N)=O)C3=C(C(=O)C(C)=C(NCC(O)CO)C3=O)N1CC1NC12 (stereo partly drawn) | 205 | 175 | 25.6 | 6.4 | 4 |  |  |  |  | 
CO[C@@]12C(COC(N)=O)C3=C(C(=O)C(C)=C(NCCc4c[nH]cn4)C3=O)N1CC1NC12 (stereo partly drawn) | 213 | 163 | 25.6 | 1.6 | 16 | -0.19 |  |  |  | 
CO[C@@]12C(COC(N)=O)C3=C(C(=O)C(C)=C(NCCC(N)C(=O)O)C3=O)N1CC1NC12 (stereo partly drawn) | 206 | 139 | 25.6 | 6.4 |  |  |  |  |  | 
CO[C@@]12C(COC(N)=O)C3=C(C(=O)C(C)=C(NCCc4ccncc4)C3=O)N1CC1NC12 (stereo partly drawn) | 233 |  | 25.6 | 3.2 | 8 | 0.31 |  |  |  | 167
CO[C@@]12C(COC(N)=O)C3=C(C(=O)C(C)=C(N(CCN)CCN)C3=O)N1CC1NC12 (stereo partly drawn) | 276 | 129 | 25.6 | 3.2 | 8 |  |  |  |  | 
